{"source": "ChEMBL document CHEMBL4028906", "about": "“Allosteric Inhibitors of SHP2 with Therapeutic Potential for Cancer Treatment” (J Med Chem, 2017)", "key": {"Homo sapiens [1]": {"species_on_record": "Homo sapiens", "assay": "Selectivity ratio of IC50 for SHP1 (unknown origin) expressed in Escherichia coli BL21(DE3) to IC50 for SHP2 E76A mutant (unknown origin) expressed in Escherichia coli BL21(DE3)", "outline": "(§1)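 Ratio of IC50 values from one DIFMUP fluorescence assay (Ex/Em 358/455), room temperature, 0.1 M sodium acetate pH 5.0. His-tagged SHP2 E76A (1.5 nM) or counter-phosphatase purified from E. coli, preincubated 20 min with compound (eight 3-fold dilutions), then DIFMUP added for 20 min. DIFMUP was at Km for each counter-phosphatase. Duplicates; IC50 from at least three independent experiments.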"}, "[2]": {"target": "Tyrosine-protein phosphatase non-receptor type 6 (Homo sapiens, UniProt P29350)", "sequence (P29350 whole entry)": "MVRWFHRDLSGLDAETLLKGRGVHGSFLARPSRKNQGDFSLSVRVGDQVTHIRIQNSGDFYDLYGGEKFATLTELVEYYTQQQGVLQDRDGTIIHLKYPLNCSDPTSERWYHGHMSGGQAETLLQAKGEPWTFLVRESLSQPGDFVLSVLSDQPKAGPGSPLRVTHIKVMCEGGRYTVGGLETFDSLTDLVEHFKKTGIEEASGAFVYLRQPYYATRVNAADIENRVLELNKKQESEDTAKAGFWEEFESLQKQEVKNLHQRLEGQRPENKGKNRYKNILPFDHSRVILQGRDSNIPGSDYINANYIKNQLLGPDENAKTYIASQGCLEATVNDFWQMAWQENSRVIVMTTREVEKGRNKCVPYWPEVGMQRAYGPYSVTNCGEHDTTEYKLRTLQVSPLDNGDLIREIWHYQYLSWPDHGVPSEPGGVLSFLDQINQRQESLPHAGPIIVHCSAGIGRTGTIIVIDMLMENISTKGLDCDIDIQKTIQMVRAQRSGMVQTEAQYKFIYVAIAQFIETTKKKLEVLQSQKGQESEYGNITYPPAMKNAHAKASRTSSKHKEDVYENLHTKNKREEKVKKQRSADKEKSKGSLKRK", "assay": "Inhibition of SHP1 (unknown origin) expressed in Escherichia coli BL21(DE3) using DIFMUP as substrate preincubated for 20 mins followed by substrate addition measured after 20 mins by phosphatase assay", "outline": "(§2)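 Phosphatases purified from E. coli and run as for SHP2 E76A: 20 min room-temperature preincubation with compound in 0.1 M sodium acetate pH 5.0, then DIFMUP at each enzyme's Km, 20 min, fluorescence 358/455 nm. Eight 3-fold dilutions in duplicate; IC50 from at least three independent experiments.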"}, "[3]": {"target": "Low molecular weight phosphotyrosine protein phosphatase (Homo sapiens, UniProt P24666)", "sequence (P24666 whole entry)": "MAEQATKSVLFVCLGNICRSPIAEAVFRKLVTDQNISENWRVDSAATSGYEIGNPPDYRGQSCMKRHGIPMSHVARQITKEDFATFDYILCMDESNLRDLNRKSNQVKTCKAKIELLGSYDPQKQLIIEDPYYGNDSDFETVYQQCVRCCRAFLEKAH", "assay": "Inhibition of LMW-PTP (unknown origin) expressed in Escherichia coli BL21(DE3) using DIFMUP as substrate preincubated for 20 mins followed by substrate addition measured after 20 mins by phosphatase assay", "outline": "as §2"}, "[4]": {"target": "Dual specificity protein phosphatase 6 (Homo sapiens, UniProt Q16828)", "sequence (Q16828 whole entry)": "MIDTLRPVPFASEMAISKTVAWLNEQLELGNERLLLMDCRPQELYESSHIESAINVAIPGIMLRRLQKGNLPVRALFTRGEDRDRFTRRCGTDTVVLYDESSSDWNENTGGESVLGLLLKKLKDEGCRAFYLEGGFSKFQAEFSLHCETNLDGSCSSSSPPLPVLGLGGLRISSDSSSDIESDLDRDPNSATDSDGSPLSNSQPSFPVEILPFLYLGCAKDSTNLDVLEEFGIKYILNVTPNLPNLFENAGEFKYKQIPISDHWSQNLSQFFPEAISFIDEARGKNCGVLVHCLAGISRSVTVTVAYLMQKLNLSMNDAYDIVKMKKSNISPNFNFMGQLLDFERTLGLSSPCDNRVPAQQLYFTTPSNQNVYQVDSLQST", "assay": "Inhibition of MKP3 (unknown origin) expressed in Escherichia coli BL21(DE3) using DIFMUP as substrate preincubated for 20 mins followed by substrate addition measured after 20 mins by phosphatase assay", "outline": "as §2"}, "Homo sapiens [5]": {"species_on_record": "Homo sapiens", "assay": "Selectivity ratio of IC50 for TC-PTP (unknown origin) expressed in Escherichia coli BL21(DE3) to IC50 for SHP2 E76A mutant (unknown origin) expressed in Escherichia coli BL21(DE3)", "outline": "as §1"}, "[6]": {"assay": "Inhibition of SHP2 N58S mutant (unknown origin)", "set-up": "species or system Homo sapiens"}, "[7]": {"target": "T1, Tyrosine-protein phosphatase non-receptor type 11 (Homo sapiens) (UniProt Q06124)", "T1 sequence (whole entry)": "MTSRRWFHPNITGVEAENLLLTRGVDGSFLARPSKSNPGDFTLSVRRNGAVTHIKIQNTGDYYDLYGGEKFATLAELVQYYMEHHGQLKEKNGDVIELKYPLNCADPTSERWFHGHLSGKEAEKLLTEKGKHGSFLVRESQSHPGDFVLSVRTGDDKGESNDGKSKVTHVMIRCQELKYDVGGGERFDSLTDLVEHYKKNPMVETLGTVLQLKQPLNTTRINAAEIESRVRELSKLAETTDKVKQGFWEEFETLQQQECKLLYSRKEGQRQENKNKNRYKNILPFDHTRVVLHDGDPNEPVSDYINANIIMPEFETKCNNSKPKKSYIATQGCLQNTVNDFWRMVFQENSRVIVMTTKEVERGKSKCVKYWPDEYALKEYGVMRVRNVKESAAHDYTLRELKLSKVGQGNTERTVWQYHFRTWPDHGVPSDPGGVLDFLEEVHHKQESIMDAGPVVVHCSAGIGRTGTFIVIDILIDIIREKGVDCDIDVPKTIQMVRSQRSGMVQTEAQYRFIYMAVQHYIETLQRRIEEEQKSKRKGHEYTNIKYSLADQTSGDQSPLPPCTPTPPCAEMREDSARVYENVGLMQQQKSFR", "assay": "Allosteric inhibition of SHP2 in human NCI-H661 cells assessed as downregulation of ERK1/2 activation at 10 uM by Western blot analysis", "type": "cell-based", "conditions": "TDE = time-dependent effect"}, "[8]": {"target": "T1, Tyrosine-protein phosphatase non-receptor type 11 (Homo sapiens)", "assay": "Allosteric inhibition of SHP2 in human SF268 cells stably expressing Yap-Luc reporter assessed as reduction in YAP transcriptional activity after 12 hrs by Yap-luciferase reporter gene assay", "type": "cell-based"}, "MV4-11 [9]": {"system": "MV4-11", "assay": "Antitumor activity against human MV4-11 cells xenografted in BALB/c mouse assessed as tumor growth inhibition at 30 mg/kg administered qd via oral gavage measured twice weekly relative to control", "type": "functional", "conditions": "MV4-11, po, read-out: TGI", "outline": "(§3)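 Female BALB/c nude mice given subcutaneous MV4;11 cells (5×10^6, in 50% phenol red-free matrigel in PBS). Once tumours reached about 230 mm³, mice were randomised to vehicle or oral gavage once daily (10 ml/kg). Tumour volume was measured by caliper in two dimensions twice a week, along with body weight. Data given as mean±sem, with significance assessed on day 14.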"}, "MV4-11 [10]": {"system": "MV4-11", "assay": "Antitumor activity against human MV4-11 cells xenografted in BALB/c mouse assessed as tumor growth inhibition at 10 mg/kg administered qd via oral gavage measured twice weekly relative to control", "type": "functional", "conditions": "MV4-11, po, read-out: TGI", "outline": "as §3"}, "[11]": {"target": "T1, Tyrosine-protein phosphatase non-receptor type 11 (Homo sapiens)", "assay": "Allosteric inhibition of SHP2 in human SF268 cells assessed as upregulation of YAP phosphorylation up to 20 uM after 2 hrs by Western blot analysis", "type": "cell-based", "outline": "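SF268 cells given DMSO or inhibitor for 2 h. YAP immunoprecipitated and immunoblotted with pY-100 phosphotyrosine antibody, which detects the single YXXP tyrosine Y357.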"}, "K562": {"system": "K562", "assay": "Antiproliferative activity against human K562 cells at 3 to 6 uM after 2 days by CellTiter-Glo assay", "type": "functional, cell-based", "outline": "(§4)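 3000 cells/well in 96-well plates, grown overnight, then inhibitor at indicated concentrations for 2 days (48 h). Viability by CellTiter-Glo; mean±s.d., n=3.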"}, "NCI-H1838": {"system": "NCI-H1838", "assay": "Antiproliferative activity against human NCI-H1838 cells at 3 to 6 uM after 2 days by CellTiter-Glo assay", "type": "functional, cell-based", "outline": "as §4"}, "KYSE-520 cell line": {"system": "KYSE-520 cell line", "assay": "Antiproliferative activity against human KYSE520 cells at 3 to 6 uM after 2 days by CellTiter-Glo assay", "type": "functional, cell-based", "outline": "as §4"}, "KMS-11": {"system": "KMS-11", "assay": "Antiproliferative activity against human KMS11 cells at 3 to 6 uM after 2 days by CellTiter-Glo assay", "type": "functional, cell-based", "outline": "as §4"}, "Ramos": {"system": "Ramos", "assay": "Antiproliferative activity against human Ramos cells at 3 to 6 uM after 2 days by CellTiter-Glo assay", "type": "functional, cell-based", "outline": "as §4"}, "MOLM-13": {"system": "MOLM-13", "assay": "Antiproliferative activity against human MOLM13 cells at 3 to 6 uM after 2 days by CellTiter-Glo assay", "type": "functional, cell-based", "outline": "as §4"}, "NCI-H1975": {"system": "NCI-H1975", "assay": "Antiproliferative activity against human NCI-H1975 cells assessed as reduction in colony formation at 2.5 to 10 uM after 2 weeks by soft agar assay", "type": "functional, cell-based", "outline": "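NCI-H1975 cells at 10,000/well in 0.4% agarose over a 1% low-melt agarose base layer (6-well). Inhibitor at varying concentrations, replenished twice weekly. After 2 weeks, colonies stained with iodonitrotetrazolium chloride and counted; mean±s.d., n=3.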"}, "Mus musculus": {"system": "Mus musculus", "assay": "Toxicity in BALB/c mouse xenografted with human MV4-11 cells assessed as effect on body weight at 10 to 30 mg/kg administered qd via oral gavage measured twice weekly", "type": "organism-based", "conditions": "in vivo", "outline": "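Female BALB/c nude mice implanted subcutaneously with 5×10^6 MV4;11 cells in 50% matrigel/PBS. At about 230 mm³, mice randomized to vehicle, 10 or 30 mg/kg (10 ml/kg) once daily by oral gavage. Body weight and caliper tumor dimensions measured twice weekly; mean±sem.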"}}, "note": "The source made the active and inactive calls. The calls are words filed in the database; no cut-off is given here."}
{"smiles": "CC1(N)CCN(c2nc(-c3ccc4cc(Br)ccc4c3)cs2)CC1", "values": [{"measurement": "Ratio IC50", "setting": "Homo sapiens [1]", "value": 48}, {"measurement": "IC50", "setting": "[2]", "value": 34.6, "unit": "µM"}, {"measurement": "IC50", "setting": "[3]", "value": "> 100", "unit": "µM"}, {"measurement": "IC50", "setting": "[4]", "value": "> 100", "unit": "µM"}, {"measurement": "Ratio IC50", "setting": "Homo sapiens [5]", "value": "> 30"}, {"measurement": "IC50", "setting": "[6]", "value": 1.2, "unit": "µM"}, {"measurement": "inhibition", "setting": "[7]", "value": "Tde"}, {"measurement": "inhibition", "setting": "[8]", "value": "Dose-dependent effect"}, {"measurement": "inhibition in vivo at 30 mg/kg", "setting": "MV4-11 [9]", "value": 56, "unit": "%"}, {"measurement": "inhibition in vivo at 10 mg/kg", "setting": "MV4-11 [10]", "value": 44.6, "unit": "%"}, {"measurement": "inhibition", "setting": "[11]", "value": "Active"}, {"measurement": "Activity", "setting": "K562", "value": "Active"}, {"measurement": "Activity", "setting": "NCI-H1838", "value": "Active"}, {"measurement": "Activity", "setting": "KYSE-520 cell line", "value": "Active"}, {"measurement": "Activity", "setting": "KMS-11", "value": "Active"}, {"measurement": "Activity", "setting": "Ramos", "value": "Active"}, {"measurement": "Activity", "setting": "MOLM-13", "value": "Active"}, {"measurement": "Activity", "setting": "NCI-H1975", "value": "Active"}, {"measurement": "Activity", "setting": "Mus musculus", "value": "Non-Toxic"}]}
